For 6 compounds, EC50 and Activity results are on record in ChEMBL document CHEMBL1148129, “Reversal of multidrug resistance by tropane alkaloids from the stems of Erythroxylum rotundifolium” (2002).

One test concerns Lu1. Kind of test: Cytotoxicity against human Lu1 cells. Type of test: functional. To be noted: read-out: ED50 (the source's name).
The nature of test [1]: Cytotoxicity against human BC1 cells. The test is classed as functional. Conditions: read-out: ED50 (the source's name).
For a further test, the system named is KB. As to the kind of experiment: Cytotoxicity against human KB cells. The test is classed as functional. Conditions: read-out: ED50 (the source's name). The gist of the method:
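Parental (drug-sensitive) KB oral epidermoid carcinoma cells were exposed to test compound without vinblastine. Cytotoxicity is reported as ED50 in µg/mL.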

Test [2] in a line: Cytotoxicity against human KBV1 cells in absence of vinblastine. Type of test: functional. To be noted: KB-V1, read-out: ED50 (the source's name). Summed up:
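Multidrug-resistant oral epidermoid carcinoma KB-V1 cells were incubated with test compound alone, with no vinblastine added. Cytotoxicity is reported as ED50 in µg/mL.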

Test [3] is described as follows: Cytotoxicity against human KBV1 cells in presence of vinblastine. Type of test: functional. To be noted: KB-V1, read-out: ED50 (the source's name). The gist of the method: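 Multidrug-resistant oral epidermoid carcinoma KB-V1 cells were incubated with test compound in the presence of vinblastine at 1.0 µg/mL. Cytotoxicity is reported as ED50 in µg/mL.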
In a further test the test system is LNCaP. As to the kind of experiment: Cytotoxicity against human LNCAP cells. The test is classed as functional. Conditions: read-out: ED50 (the source's name).
The next test concerns ASK. As to the kind of experiment: Cytotoxicity against human ASK cells at 20 ug/mL. Type of test: functional, cell-based.
The next test has as its system Col2. Kind of test: Cytotoxicity against human Col2 cells. To be noted: read-out: ED50 (the source's name). Type of test: functional.

Structures are written as SMILES. In brackets after ≈: the same amount, converted by molar mass. Activity calls are given as the source filed them. No cut-off for these calls is given here. Some results are limits rather than exact numbers.

For `CN1C2C[C@H](O)CC1[C@@H](OC(=O)c1ccccc1)C2` (some centres not stated), the EC50 (in the test with Lu1; in test [1]; with KB; in test [2]; in test [3]) was more than 20 µg/mL throughout.
As for `COc1cc(/C=C\C(=O)O[C@H]2C[C@H]3C[C@H](OC(=O)c4ccccc4)[C@@H](C2)N3C)cc(OC)c1OC`, the EC50 in the test with Lu1 is more than 20 µg/mL; in test [1], more than 20 µg/mL; in the test with KB, more than 20 µg/mL; in test [2], 3.5 µg/mL (≈ 7.27 µM); in test [3] it was 0.3 µg/mL.
On to `COc1cc(/C=C/C(=O)O[C@@H]2C[C@@H]3[C@@H](OC(=O)c4cc(OC)c(OC)c(OC)c4)[C@@H](O)[C@H](C2)N3C)cc(OC)c1OC`, for which the EC50 in the test with LNCaP amounted to 15 µg/mL (≈ 25.5 µM); in the test with Lu1, 14.6 µg/mL (≈ 24.8 µM); in test [1], 6.1 µg/mL (≈ 10.4 µM); with KB, 12.6 µg/mL (≈ 21.4 µM); in the test on Col2, 10.4 µg/mL (≈ 17.7 µM); in test [2], 20 µg/mL (≈ 34 µM). For the same compound, the EC50 in test [3] amounted to 6.6 µg/mL. Besides, in the test on ASK, the result was inactive.
For the compound `COc1cc(/C=C/C(=O)O[C@@H]2C[C@@H]3[C@@H](OC(=O)c4ccccc4)[C@@H](OC(C)=O)[C@H](C2)N3C)cc(OC)c1OC`, the EC50 with LNCaP is 14.9 µg/mL (≈ 27.6 µM); in the test with Lu1, more than 20 µg/mL; in test [1], 14.6 µg/mL (≈ 27.1 µM); in the test with KB it was 14.8 µg/mL (≈ 27.4 µM); in the test on Col2, more than 20 µg/mL; in test [2], 13.2 µg/mL (≈ 24.5 µM). Moreover, the EC50 in test [3] amounted to 1.1 µg/mL. In the test with ASK, the result was inactive.
For the compound `COc1cc(/C=C/C(=O)O[C@@H]2C[C@@H]3[C@@H](OC(=O)c4ccccc4)[C@@H](O)[C@H](C2)N3C)cc(OC)c1OC`, the EC50 in the test with LNCaP was 6.7 µg/mL (≈ 13.5 µM); in the test with Lu1 it was more than 20 µg/mL; in test [1], more than 20 µg/mL; with KB, more than 20 µg/mL; with Col2 it was more than 20 µg/mL; in test [2], 2.6 µg/mL (≈ 5.23 µM). The EC50 in test [3] was found to be 0.3 µg/mL. Further, the outcome with ASK was inactive.
Consider `COc1cc(/C=C/C(=O)O[C@H]2C[C@H]3C[C@H](OC(=O)c4ccccc4)[C@@H](C2)N3C)cc(OC)c1OC`, for which the EC50 in the test on LNCaP was 10 µg/mL (≈ 20.8 µM); in the test on Lu1, more than 20 µg/mL; in test [1] it was 15.3 µg/mL (≈ 31.8 µM); in the test with KB, 10.3 µg/mL (≈ 21.4 µM); with Col2, 5.1 µg/mL (≈ 10.6 µM); in test [2], 3.6 µg/mL (≈ 7.48 µM). Further, in test [3], the EC50 amounted to 0.2 µg/mL. Moreover, the result in the test with ASK was inactive.
